Source: ChEMBL document CHEMBL4725348, “Rational Design and Evaluation of 6-(Pyrimidin-2-ylamino)-3,4-dihydroquinoxalin-2(1H)-ones as Polypharmacological Inhibitors of BET and Kinases” (J Med Chem, 2020)

How the values were obtained:
Homo sapiens = organism: Homo sapiens; test: Selectivity ratio of IC50 for inhibition of human CDK2 to IC50 for inhibition of human CDK9
[1] = biological target: T1, Bromodomain-containing protein 4 (Homo sapiens, UniProt O60885); test: Inhibition of His6-tagged BRD4 bromodomain 1 (unknown origin) expressed in Escherichia coli Bl21(DE3) cells incubated for 4 hrs by FP assay
How it was run: (§1)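 Fluorescence polarization. Purified bromodomain (His6 tag removed with TEV, size-exclusion purified) equilibrated with fluorescent ligand. Compound or DMSO (2‰ final) then added and left 4 h at room temperature in the dark. Anisotropy read at ex 485/em 530 nm. IC50 values are means of at least two independent experiments; single-point inhibition tested at the listed concentration.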

[2] = Elimination rate constant in ICR mouse at 3 mg/kg, ip and measured up to 24 hrs by TQ-S triple quadrupole mass spectrometric method; assay type: ADME, organism-based; details: in vivo
How it was run: (§2)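 Male ICR mice (20 - 22 g, n = 3) dosed intraperitoneally, compound at 1 mg/mL in 1%DMSO/0.5%HPMC (5/95, v/v). EDTA plasma collected 0.25–24 h. 10 µL plasma treated with methanol:acetonitrile (1:1) containing internal standard, then centrifuged. LC-MS/MS on C18 UPLC. Parameters derived from composite mean plasma concentration-time data; Cmax is the maximum observed concentration and Tmax the time it is reached.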

[3] = biological target: Bromodomain-containing protein 2 (Homo sapiens) (UniProt P25440); test: Inhibition of His6-tagged BRD2 bromodomain 1 (unknown origin) expressed in Escherichia coli Bl21(DE3) cells at 1 uM incubated for 4 hrs by FP assay relative to control; how it was run: as §1
[4] = Cmax in ICR mouse at 3 mg/kg, ip and measured up to 24 hrs by TQ-S triple quadrupole mass spectrometric method; assay type: ADME, organism-based; set-up: route intraperitoneal, dose 3 mg/kg, time <=24; details: in vivo; how it was run: as §2
[5] = Tmax in ICR mouse at 3 mg/kg, ip and measured up to 24 hrs by TQ-S triple quadrupole mass spectrometric method; assay type: ADME, organism-based; details: in vivo; how it was run: as §2
[6] = biological target: T2, Cyclin-dependent kinase 9 (Homo sapiens, UniProt P50750); test: Inhibition of CDK9 in human HCT-116 cells assessed as reduction in phosphorylation of […] protein expression at 50 to 500 nM after 24 hrs by Western blot analysis; assay type: cell-based; details: dose nM 50-500, time 24.0 hrs
How it was run: (§3)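 HCT-116 cells plated 24 h, then treated 24 h at 0, 50, 100, 250 or 500 nM. Lysates immunoblotted for p-AR and p-RNA Pol II CTD with GAPDH as loading control; bands quantified and normalized.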

[7] = biological target: Cyclin-dependent kinase 1 (Homo sapiens) (UniProt P06493); test: Inhibition of human CDK1 at 1 uM by kinome scan method relative to control
How it was run: (§4)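 Eurofins DiscoveRx diversity kinase panel run at 1 µM. Inhibition values are means of at least two independent experiments.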

[8] = biological target: T3, Cyclin-dependent kinase 2 (Homo sapiens, UniProt P24941); test: Inhibition of human CDK2 by kinome scan method
[9] = AUC (0 to infinity) in ICR mouse at 3 mg/kg, ip and measured up to 24 hrs by TQ-S triple quadrupole mass spectrometric method; assay type: ADME, organism-based; set-up: route intraperitoneal, dose 3 mg/kg, time <=24; details: in vivo; how it was run: as §2
[10] = biological target: Bromodomain-containing protein 2 (Homo sapiens) (UniProt P25440); test: Inhibition of His6-tagged BRD2 bromodomain 2 (unknown origin) expressed in Escherichia coli Bl21(DE3) cells at 1 uM incubated for 4 hrs by FP assay relative to control; how it was run: as §1
[11] = biological target: T2, Cyclin-dependent kinase 9; test: Inhibition of CDK9 in human HCT-116 cells assessed as reduction in phosphorylation of AR protein expression at 50 to 500 nM after 24 hrs by Western blot analysis; assay type: cell-based; details: dose nM 50-500, time 24.0 hrs; how it was run: as §3
[12] = biological target: T1, Bromodomain-containing protein 4; test: Inhibition of His6-tagged BRD4 bromodomain 2 (unknown origin) expressed in Escherichia coli Bl21(DE3) cells at 1 uM incubated for 4 hrs by FP assay relative to control; how it was run: as §1
[13] = biological target: T2, Cyclin-dependent kinase 9; test: Inhibition of human CDK9 by mobility shift assay relative to control
How it was run: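 Recombinant CDK9 incubated with compound and CTD3 peptide substrate. Activity read by Caliper mobility-shift; Dinaciclib served as positive control. IC50 values are means of at least two independent experiments.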

[14] = AUC (0 to t) in ICR mouse at 3 mg/kg, ip and measured up to 24 hrs by TQ-S triple quadrupole mass spectrometric method; assay type: ADME, organism-based; set-up: route intraperitoneal, dose 3 mg/kg, time <=24; details: in vivo; how it was run: as §2
[15] = Half life in ICR mouse at 3 mg/kg, ip and measured up to 24 hrs by TQ-S triple quadrupole mass spectrometric method; assay type: ADME, organism-based; details: in vivo; how it was run: as §2
[16] = biological target: T3, Cyclin-dependent kinase 2; test: Inhibition of human CDK2 at 1 uM by kinome scan method relative to control; how it was run: as §4

T2 sequence (P50750 whole entry): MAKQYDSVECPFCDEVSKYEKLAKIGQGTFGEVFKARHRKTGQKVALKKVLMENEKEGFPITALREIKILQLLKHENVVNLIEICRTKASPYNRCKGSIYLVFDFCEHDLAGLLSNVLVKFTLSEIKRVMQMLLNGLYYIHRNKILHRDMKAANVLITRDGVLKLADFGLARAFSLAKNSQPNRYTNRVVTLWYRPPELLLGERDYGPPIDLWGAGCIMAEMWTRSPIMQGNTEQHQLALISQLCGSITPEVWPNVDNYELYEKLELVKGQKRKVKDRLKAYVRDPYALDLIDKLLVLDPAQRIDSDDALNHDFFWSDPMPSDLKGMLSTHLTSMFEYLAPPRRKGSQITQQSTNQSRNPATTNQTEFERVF
Chain of Bromodomain-containing protein 2 (Homo sapiens) (P25440 whole entry, looked up): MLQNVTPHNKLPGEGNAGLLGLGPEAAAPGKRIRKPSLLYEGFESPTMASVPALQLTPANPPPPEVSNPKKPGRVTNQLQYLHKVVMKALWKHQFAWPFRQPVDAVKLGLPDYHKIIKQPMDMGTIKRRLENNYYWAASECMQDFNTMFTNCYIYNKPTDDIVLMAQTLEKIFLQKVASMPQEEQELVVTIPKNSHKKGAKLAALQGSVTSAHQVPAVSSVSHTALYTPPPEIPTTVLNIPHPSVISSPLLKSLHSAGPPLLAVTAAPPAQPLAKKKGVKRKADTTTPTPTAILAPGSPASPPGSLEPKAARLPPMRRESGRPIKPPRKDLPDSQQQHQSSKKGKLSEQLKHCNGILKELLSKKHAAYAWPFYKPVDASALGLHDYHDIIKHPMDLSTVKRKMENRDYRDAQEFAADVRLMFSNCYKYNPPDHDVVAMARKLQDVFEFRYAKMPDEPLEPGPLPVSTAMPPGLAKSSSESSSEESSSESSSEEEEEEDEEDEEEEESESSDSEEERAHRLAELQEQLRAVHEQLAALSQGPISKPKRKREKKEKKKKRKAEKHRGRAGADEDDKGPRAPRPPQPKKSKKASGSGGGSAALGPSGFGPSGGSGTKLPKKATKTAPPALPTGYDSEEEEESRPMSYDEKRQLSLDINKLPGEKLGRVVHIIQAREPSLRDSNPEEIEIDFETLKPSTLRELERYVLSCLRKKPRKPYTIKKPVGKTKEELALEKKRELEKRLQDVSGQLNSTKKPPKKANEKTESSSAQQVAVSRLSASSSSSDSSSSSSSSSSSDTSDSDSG
Chain of Cyclin-dependent kinase 1 (Homo sapiens) (P06493 whole entry, looked up): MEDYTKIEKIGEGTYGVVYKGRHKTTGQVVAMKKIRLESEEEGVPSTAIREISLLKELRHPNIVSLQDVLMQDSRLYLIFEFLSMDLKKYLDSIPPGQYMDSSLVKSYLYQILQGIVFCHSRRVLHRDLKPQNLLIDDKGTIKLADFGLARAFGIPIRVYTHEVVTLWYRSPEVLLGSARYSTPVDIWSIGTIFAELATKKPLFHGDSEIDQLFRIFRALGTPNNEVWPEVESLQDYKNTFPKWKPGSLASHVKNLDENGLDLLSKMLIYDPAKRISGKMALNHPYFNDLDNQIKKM

Ratio IC50 (Homo sapiens): 8
IC50 [1]: 12.7 nM
k el at 24 h [2]: 0.000403 s⁻¹
inhibition [3]: < 12%
Cmax [4]: 1370 ng/mL
Tmax [5]: 11.6 min
inhibition [6]: Dose-dependent effect
inhibition [7]: 90%
IC50 [8]: 169 nM
AUC(0-inf) [9]: 759 ng·h/mL
inhibition [10]: < 12%
inhibition [11]: Dose-dependent effect
inhibition [12]: < 12%
IC50 [13]: 22.4 nM
AUC(0-t) at 24 h [14]: 757 ng·h/mL
half-life [15]: 28.8 min
inhibition [16]: 90%
Structure (SMILES): CC(C)N1c2cc(Nc3nccc(-c4cncc5ccccc45)n3)ccc2N(C)C(=O)[C@H]1C
